Each structure is given as a SMILES string. Values after ≈ are worked out from the molar mass of the structure shown. Active and inactive are the calls of the source. No cut-off for these calls is given here. Where a SMILES comes first, the peptide text is derived from it. [ ]: non-standard residue; d: D form. The star is where a group is joined. X1 = CC(=O)OC[C@H](CC(C)C)N*; Aib = CC(C)(N)C(=O)O

In one test the test system is Bacillus subtilis. As to the kind of experiment: Antimicrobial activity against Bacillus subtilis ATCC 6633 at 100 ug/disk after 24 hrs by standard disk assay. The test is classed as functional. The note with it: ATCC 6633, 24 h, read-out: IZ. In a few lines: (§1)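 Bacteria grown on nutrient agar at 37 °C. Test plates seeded with 5×10^5 cells per mL. Compound loaded onto 6 mm filter disks placed on the agar. Inhibition zone diameters read after 24 h.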

The test system of test [1] is L1210. As to the kind of experiment: Cytotoxicity against mouse L1210 cells at 100 ug/ml. The test is classed as functional, cell-based.
In another test the test system is Brevibacillus brevis. As to the kind of experiment: Antimicrobial activity against Bacillus brevis ATCC 9999 at 100 ug/disk after 24 hrs by standard disk assay. The test is classed as functional. The note with it: ATCC 9999, 24 h, read-out: IZ. The essentials:
as §1

A further test relates to Micrococcus luteus. As to the kind of experiment: Antimicrobial activity against Micrococcus luteus ATCC 21415 at 100 ug/disk after 24 hrs by standard disk assay. The note with it: ATCC 21415, 24 h, read-out: IZ. It counts as functional. The essentials:
as §1

Test [2] is described as follows: Cytotoxicity against human COLO320 cells. The note with it: COLO 320. The test is classed as functional, cell-based. The essentials:
(§2)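 Cells were grown and assayed in RPMI 1640 medium, and the IC50 was reported.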

For test [3], the system named is L1210. As to the kind of experiment: Cytotoxicity against mouse L1210 cells. It counts as functional, cell-based. In a few lines:
as §2

Take `CC(=O)N[C@@H](CC(C)C)C(=O)NC(C)(C)C(=O)N1CCC[C@H]1C(=O)NC(C)(C)C(=O)N[C@@H](CC(C)C)C(=O)NC(C)(C)C(=O)N1CCC[C@H]1C(=O)N[C@@H](C)C(=O)NC(C)(C)C(=O)N1CCC[C@H]1C(=O)N[C@H](C(=O)N[C@H](CO)CC(C)C)C(C)C` [CERVININ]: the zone of inhibition at 100 µg/disc is 8 mm with Bacillus subtilis, 7 mm in the test on Brevibacillus brevis and 15 mm in the test with Micrococcus luteus. The outcome in the test on L1210 [1] was inactive. Further, the IC50 in test [2] stood at 80 µg/mL (≈ 67.4 µM).
`CC(=O)N[C@@H](CC(C)C)C(=O)NC(C)(C)C(=O)N1CCC[C@H]1C(=O)NC(C)(C)C(=O)N[C@@H](CC(C)C)C(=O)NC(C)(C)C(=O)N1CCC[C@H]1C(=O)N[C@@H](C)C(=O)NC(C)(C)C(=O)N1CCC[C@H]1C(=O)N[C@H](C(=O)N[C@H](COC(C)=O)CC(C)C)C(C)C` (Ac-L[Aib]P[Aib]L[Aib]PA[Aib]PV-X1): the zone of inhibition at 100 µg/disc in the test on Bacillus subtilis came to 11 mm; in the test with Brevibacillus brevis it was 10 mm; in the test with Micrococcus luteus it was 16 mm. For the same molecule, the IC50 amounted to 40 µg/mL (≈ 32.5 µM) in test [2] and 32 µg/mL (≈ 26 µM) in the test on L1210 [3].
